Test system: Fibroblast
Assay: Multiplex assay against human fibroblast
Assay type: toxicity, cell-based
In short: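 Per cents of healthy-nucleus cells form the tubulin, mitochondrial-mass and membrane-permeability phenotype values. Live cells were stained at seeding with Hoechst33342, BioTracker Green Microtubule Cytoskeleton Dye, MitoTracker Red and Annexin V Alexa Fluor 680. After compound addition they were imaged on a CQ1 microscope at 37°C and 5% CO2, and CellPathfinder machine-learning gating split them into Hoechst high-intensity objects or normal cells, normal cells into healthy, pyknosed or fragmented nuclei, and pyknosed cells into mitotic or apoptotic.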

[1] = 12 h, 1 µM, compound concentration 1 uM, replicate 1
[2] = 12 h, 1 µM, compound concentration 1 uM, replicate 2
[3] = 12 h, 10 µM, compound concentration 10 uM, replicate 1
[4] = 12 h, 10 µM, compound concentration 10 uM, replicate 2
[5] = 24 h, 1 µM, compound concentration 1 uM, replicate 1
[6] = 24 h, 1 µM, compound concentration 1 uM, replicate 2
[7] = 24 h, 10 µM, compound concentration 10 uM, replicate 1
[8] = 24 h, 10 µM, compound concentration 10 uM, replicate 2
[9] = 48 h, 1 µM, compound concentration 1 uM, replicate 1
[10] = 48 h, 1 µM, compound concentration 1 uM, replicate 2
[11] = 48 h, 10 µM, compound concentration 10 uM, replicate 1
[12] = 48 h, 10 µM, compound concentration 10 uM, replicate 2

## CCCn1c(=O)c2[nH]c(-c3cnn(Cc4cccc(C(F)(F)F)c4)c3)nc2n(CC)c1=O [GS 6201]
[1]
  Population Apoptotic (%): 51%
  Population Fragmented Nuclei (%): 26%
  Population Healthy Nuclei (%): 32%
  Population Hoechst High Intensity Objects (%): 11%
  Population Membrane Permeable-Phenotype (%): 33%
  Population Mitochondria Different-Phenotype (%): 14%
  Population Mitotic Cells (%): 48%
  Population Normal (%): 88%
  Population Pyknosed Nuclei (%): 41%
  Population Tubulin-Different-Phenotype (%): 59%
  Total Cell Count: 95
[2]
  Population Apoptotic (%): 42%
  Population Fragmented Nuclei (%): 4%
  Population Healthy Nuclei (%): 88%
  Population Hoechst High Intensity Objects (%): 2%
  Population Membrane Permeable-Phenotype (%): 8%
  Population Mitochondria Different-Phenotype (%): 9%
  Population Mitotic Cells (%): 57%
  Population Normal (%): 97%
  Population Pyknosed Nuclei (%): 7%
  Population Tubulin-Different-Phenotype (%): 28%
  Total Cell Count: 75
[3]
  Population Apoptotic (%): 76%
  Population Fragmented Nuclei (%): 48%
  Population Healthy Nuclei (%): 18%
  Population Hoechst High Intensity Objects (%): 31%
  Population Membrane Permeable-Phenotype (%): 25%
  Population Mitochondria Different-Phenotype (%): 17%
  Population Mitotic Cells (%): 24%
  Population Normal (%): 68%
  Population Pyknosed Nuclei (%): 33%
  Population Tubulin-Different-Phenotype (%): 46%
  Total Cell Count: 221
[4]
  Population Apoptotic (%): 50%
  Population Fragmented Nuclei (%): 17%
  Population Healthy Nuclei (%): 77%
  Population Hoechst High Intensity Objects (%): 5%
  Population Membrane Permeable-Phenotype (%): 3%
  Population Mitochondria Different-Phenotype (%): 20%
  Population Mitotic Cells (%): 50%
  Population Normal (%): 94%
  Population Pyknosed Nuclei (%): 4%
  Population Tubulin-Different-Phenotype (%): 10%
  Total Cell Count: 98
[5]
  Population Apoptotic (%): 70%
  Population Fragmented Nuclei (%): 21%
  Population Healthy Nuclei (%): 42%
  Population Hoechst High Intensity Objects (%): 20%
  Population Membrane Permeable-Phenotype (%): 32%
  Population Mitochondria Different-Phenotype (%): 10%
  Population Mitotic Cells (%): 29%
  Population Normal (%): 79%
  Population Pyknosed Nuclei (%): 36%
  Population Tubulin-Different-Phenotype (%): 82%
  Total Cell Count: 83
[6]
  Population Apoptotic (%): 50%
  Population Fragmented Nuclei (%): 5%
  Population Healthy Nuclei (%): 90%
  Population Hoechst High Intensity Objects (%): 4%
  Population Membrane Permeable-Phenotype (%): 2%
  Population Mitotic Cells (%): 50%
  Population Normal (%): 95%
  Population Pyknosed Nuclei (%): 4%
  Population Tubulin-Different-Phenotype (%): 30%
  Total Cell Count: 81
[7]
  Population Apoptotic (%): 87%
  Population Fragmented Nuclei (%): 51%
  Population Healthy Nuclei (%): 24%
  Population Hoechst High Intensity Objects (%): 26%
  Population Membrane Permeable-Phenotype (%): 29%
  Population Mitochondria Different-Phenotype (%): 12%
  Population Mitotic Cells (%): 12%
  Population Normal (%): 73%
  Population Pyknosed Nuclei (%): 23%
  Population Tubulin-Different-Phenotype (%): 56%
  Total Cell Count: 224
[8]
  Population Apoptotic (%): 50%
  Population Fragmented Nuclei (%): 17%
  Population Healthy Nuclei (%): 72%
  Population Hoechst High Intensity Objects (%): 3%
  Population Membrane Permeable-Phenotype (%): 5%
  Population Mitochondria Different-Phenotype (%): 11%
  Population Mitotic Cells (%): 50%
  Population Normal (%): 96%
  Population Pyknosed Nuclei (%): 10%
  Population Tubulin-Different-Phenotype (%): 9%
  Total Cell Count: 139
[9]
  Population Apoptotic (%): 69%
  Population Fragmented Nuclei (%): 38%
  Population Healthy Nuclei (%): 41%
  Population Hoechst High Intensity Objects (%): 20%
  Population Membrane Permeable-Phenotype (%): 25%
  Population Mitochondria Different-Phenotype (%): 17%
  Population Mitotic Cells (%): 30%
  Population Normal (%): 79%
  Population Pyknosed Nuclei (%): 19%
  Population Tubulin-Different-Phenotype (%): 67%
  Total Cell Count: 84
[10]
  Population Apoptotic (%): 100%
  Population Fragmented Nuclei (%): 20%
  Population Healthy Nuclei (%): 76%
  Population Hoechst High Intensity Objects (%): 11%
  Population Membrane Permeable-Phenotype (%): 13%
  Population Mitochondria Different-Phenotype (%): 5%
  Population Mitotic Cells (%): 0%
  Population Normal (%): 89%
  Population Pyknosed Nuclei (%): 3%
  Population Tubulin-Different-Phenotype (%): 35%
  Total Cell Count: 100
[11]
  Population Apoptotic (%): 84%
  Population Fragmented Nuclei (%): 61%
  Population Healthy Nuclei (%): 26%
  Population Hoechst High Intensity Objects (%): 31%
  Population Membrane Permeable-Phenotype (%): 41%
  Population Mitochondria Different-Phenotype (%): 4%
  Population Mitotic Cells (%): 15%
  Population Normal (%): 68%
  Population Pyknosed Nuclei (%): 11%
  Population Tubulin-Different-Phenotype (%): 48%
  Total Cell Count: 234
[12]
  Population Apoptotic (%): 0%
  Population Fragmented Nuclei (%): 28%
  Population Healthy Nuclei (%): 67%
  Population Hoechst High Intensity Objects (%): 11%
  Population Membrane Permeable-Phenotype (%): 12%
  Population Mitochondria Different-Phenotype (%): 1%
  Population Mitotic Cells (%): 100%
  Population Normal (%): 88%
  Population Pyknosed Nuclei (%): 4%
  Population Tubulin-Different-Phenotype (%): 63%
  Total Cell Count: 109

## CNC(=O)c1ccc(Nc2nc(OC3CCCC3)c3c(-c4ccc5nc(C)oc5c4)c[nH]c3n2)c(OC)c1
[1]
  Population Apoptotic (%): 69%
  Population Fragmented Nuclei (%): 29%
  Population Healthy Nuclei (%): 53%
  Population Hoechst High Intensity Objects (%): 10%
  Population Membrane Permeable-Phenotype (%): 46%
  Population Mitochondria Different-Phenotype (%): 5%
  Population Mitotic Cells (%): 30%
  Population Normal (%): 89%
  Population Pyknosed Nuclei (%): 17%
  Population Tubulin-Different-Phenotype (%): 80%
  Total Cell Count: 237
[2]
  Population Apoptotic (%): 33%
  Population Fragmented Nuclei (%): 60%
  Population Healthy Nuclei (%): 34%
  Population Hoechst High Intensity Objects (%): 33%
  Population Membrane Permeable-Phenotype (%): 45%
  Population Mitochondria Different-Phenotype (%): 9%
  Population Mitotic Cells (%): 66%
  Population Normal (%): 66%
  Population Pyknosed Nuclei (%): 4%
  Population Tubulin-Different-Phenotype (%): 86%
  Total Cell Count: 96
[3]
  Population Apoptotic (%): 77%
  Population Fragmented Nuclei (%): 33%
  Population Healthy Nuclei (%): 50%
  Population Hoechst High Intensity Objects (%): 14%
  Population Membrane Permeable-Phenotype (%): 14%
  Population Mitotic Cells (%): 22%
  Population Normal (%): 85%
  Population Pyknosed Nuclei (%): 16%
  Population Tubulin-Different-Phenotype (%): 26%
  Total Cell Count: 194
[4]
  Population Apoptotic (%): 33%
  Population Fragmented Nuclei (%): 60%
  Population Healthy Nuclei (%): 27%
  Population Hoechst High Intensity Objects (%): 40%
  Population Membrane Permeable-Phenotype (%): 30%
  Population Mitochondria Different-Phenotype (%): 7%
  Population Mitotic Cells (%): 66%
  Population Normal (%): 59%
  Population Pyknosed Nuclei (%): 12%
  Population Tubulin-Different-Phenotype (%): 23%
[5]
  Population Apoptotic (%): 67%
  Population Fragmented Nuclei (%): 36%
  Population Healthy Nuclei (%): 41%
  Population Hoechst High Intensity Objects (%): 10%
  Population Membrane Permeable-Phenotype (%): 26%
  Population Mitochondria Different-Phenotype (%): 11%
  Population Mitotic Cells (%): 32%
  Population Normal (%): 89%
  Population Pyknosed Nuclei (%): 22%
  Population Tubulin-Different-Phenotype (%): 79%
  Total Cell Count: 265
[6]
  Population Apoptotic (%): 100%
  Population Fragmented Nuclei (%): 62%
  Population Healthy Nuclei (%): 35%
  Population Hoechst High Intensity Objects (%): 35%
  Population Membrane Permeable-Phenotype (%): 19%
  Population Mitochondria Different-Phenotype (%): 19%
  Population Mitotic Cells (%): 0%
  Population Normal (%): 64%
  Population Pyknosed Nuclei (%): 1%
  Population Tubulin-Different-Phenotype (%): 90%
  Total Cell Count: 92
[7]
  Population Fragmented Nuclei (%): 28%
  Population Healthy Nuclei (%): 52%
  Population Hoechst High Intensity Objects (%): 23%
  Population Membrane Permeable-Phenotype (%): 5%
  Population Mitochondria Different-Phenotype (%): 3%
  Population Normal (%): 76%
  Population Pyknosed Nuclei (%): 19%
  Population Tubulin-Different-Phenotype (%): 19%
  Total Cell Count: 193
[8]
  Population Apoptotic (%): 71%
  Population Fragmented Nuclei (%): 60%
  Population Healthy Nuclei (%): 25%
  Population Hoechst High Intensity Objects (%): 40%
  Population Membrane Permeable-Phenotype (%): 7%
  Population Mitochondria Different-Phenotype (%): 7%
  Population Mitotic Cells (%): 28%
  Population Normal (%): 60%
  Population Pyknosed Nuclei (%): 13%
  Population Tubulin-Different-Phenotype (%): 23%
  Total Cell Count: 85
